Results of several laboratories.
Target: Serine/threonine-protein kinase MARK2 (MARK2, Homo sapiens, UniProt Q7KZI7)

Compound	read-out	method	concentration	remaining binding [%]
O=C(NCCCC1CCCCC1)c1ccc(CNC(=O)c2cnn(-c3ccccc3)c2C(F)(F)F)cc1	cell-free assay	competition with immobilised ligand	0.1 µM	100
CCN1CCN(Cc2ccc(C(=O)Nc3ccc(C)c(Oc4ccc5c(c4)CC(=O)N5)c3)cc2C(F)(F)F)CC1	binding	competition with immobilised ligand	1 µM	100
CNC(=O)[C@@H]1CC[C@@H](n2c(-c3ccc4cnccc4c3)nc3ccc(C(=O)NCc4cccc(C(N)=O)c4)cc32)C1	binding	competition with immobilised ligand	1 µM	100
CN(CCCC(F)(F)F)c1nccc(-c2cnn3ncccc23)n1	binding		1 µM	100
C[C@H](NC(=O)c1cnc2n1[C@](C)(Cc1ccc(C#N)cc1)C(=O)N2c1cc(Cl)c(F)c(Cl)c1)C(=O)NC1(c2ccccn2)CC1	cell-free assay	competition with immobilised ligand	1 µM	100
O=C(NCC1CCOCC1)c1n[nH]cc1NC(=O)c1c(F)cccc1F	binding	competition with immobilised ligand	1 µM	71
O=C(c1ccc(Nc2ncc(Cl)c(-c3ccc(Cl)s3)n2)cc1)N1CCC(N2CCCC2)CC1	binding	competition with immobilised ligand	1 µM	69
COc1ccc2cc(OCC3(C(=O)O)CN(C(=O)c4ccc(F)cc4)C3)ccc2c1	cell-free assay	competition with immobilised ligand	1 µM	91
N[C@@H]1CCN(c2nccc(-c3cnn4ncccc34)n2)C1	binding		1 µM	100
C=CC(=O)N1CCC(C(=O)NCC(=O)N2CCN(c3nc(-c4cnc(N)nc4C(F)F)nc(N4CCOCC4)n3)CC2)CC1	binding	competition with immobilised ligand	1 µM	90
C[C@H](c1ccc(F)cc1)N(Cc1cccc(C(=O)O)c1)C(=O)c1cnc2ccccc2c1	cell-free assay	competition with immobilised ligand	1 µM	80
COc1ccnn2ncc(-c3ccnc(N(C)C)n3)c12	binding		1 µM	92
O=C(Nc1cccnn1)N1CCC(=Cc2cccc(Oc3ccc(C(F)(F)F)cn3)c2)CC1	cell-free assay	competition with immobilised ligand	1 µM	100
C[C@H]1CCN(c2nccc(-c3cnn4ncccc34)n2)C1	binding		1 µM	100
O=C(NCCCN1CCOCC1)c1ccc(Nc2nccc(-c3cc4ccccc4s3)n2)cc1	binding	competition with immobilised ligand	1 µM	81
O=C(O)[C@@H]1[C@@H](Cn2nnc3ccccc3c2=O)CC[C@H]1C(=O)c1ccc(OCCC2CCOCC2)cc1	cell-free assay	competition with immobilised ligand	1 µM	100
COc1cnc(Nc2cccc(S(N)(=O)=O)c2)nc1N1CCN(c2ccccc2)CC1	binding	competition with immobilised ligand	1 µM	88
Cc1cnn2ncc(-c3ccnc(N(C)C)n3)c2c1	binding		1 µM	100
O=C(NCCCN1CCOCC1)c1ccc(Nc2ncc(Cl)c(-c3ccc(Cl)s3)n2)cc1	binding	competition with immobilised ligand	1 µM	74
COc1cccc(CNC(=O)c2nc3scc(COCc4ccc(C(=O)O)cc4)c3c(=O)[nH]2)c1	cell-free assay	competition with immobilised ligand	1 µM	100
F[C@@H]1CCN(c2nccc(-c3cnn4ncccc34)n2)C1	binding		1 µM	100
COc1ncc2cc3ccccc3nc2c1C#N	cell-free assay	competition with immobilised ligand	5 µM	97
